Data from ChEMBL document CHEMBL4304816, “A Novel Biphenyl-based Chemotype of Retinoid X Receptor Ligands Enables Subtype and Heterodimer Preferences” (ACS Med Chem Lett, 2019).
Active and inactive are the calls of the source. The rule behind the calls is not given here.

Experiments:
Format in all cases: cell-based
[1] = biological target: T1, Retinoic acid receptor RXR-beta (Homo sapiens, UniProt P28702); test: Agonist activity at Gal4-LBD fused RXRbeta (unknown origin) expressed in HEK293T cells after 14 to 16 hrs by dual-Glo luciferase assay
T1 sequence (P28702 whole entry): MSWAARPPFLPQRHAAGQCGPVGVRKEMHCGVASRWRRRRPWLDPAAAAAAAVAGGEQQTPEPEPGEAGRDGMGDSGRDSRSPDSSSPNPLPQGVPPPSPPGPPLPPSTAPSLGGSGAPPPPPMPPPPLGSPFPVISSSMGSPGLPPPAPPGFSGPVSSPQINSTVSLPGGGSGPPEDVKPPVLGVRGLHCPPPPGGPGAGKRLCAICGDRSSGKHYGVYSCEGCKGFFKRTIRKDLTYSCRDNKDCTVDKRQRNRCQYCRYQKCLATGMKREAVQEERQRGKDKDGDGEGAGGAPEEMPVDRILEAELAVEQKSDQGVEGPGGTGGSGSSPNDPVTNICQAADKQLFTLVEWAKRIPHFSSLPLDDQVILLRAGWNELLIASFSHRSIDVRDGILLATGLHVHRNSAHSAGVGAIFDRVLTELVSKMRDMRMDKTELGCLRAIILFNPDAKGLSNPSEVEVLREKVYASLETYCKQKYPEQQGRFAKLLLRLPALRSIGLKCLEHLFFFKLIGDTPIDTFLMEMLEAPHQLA
Procedure, shortened: (§1)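 Gal4-hybrid RXRα/β/γ reporter gene assays in HEK293T cells. Fold activation is the maximal fold activation versus 0.1% DMSO.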

[2] = biological target: T2, Retinoic acid receptor RXR-alpha (Homo sapiens, UniProt P19793); test: Agonist activity at Gal4-LBD fused RXRalpha (unknown origin) expressed in HEK293T cells after 14 to 16 hrs by dual-Glo luciferase assay; procedure, shortened: as §1
T2 sequence (P19793 whole entry): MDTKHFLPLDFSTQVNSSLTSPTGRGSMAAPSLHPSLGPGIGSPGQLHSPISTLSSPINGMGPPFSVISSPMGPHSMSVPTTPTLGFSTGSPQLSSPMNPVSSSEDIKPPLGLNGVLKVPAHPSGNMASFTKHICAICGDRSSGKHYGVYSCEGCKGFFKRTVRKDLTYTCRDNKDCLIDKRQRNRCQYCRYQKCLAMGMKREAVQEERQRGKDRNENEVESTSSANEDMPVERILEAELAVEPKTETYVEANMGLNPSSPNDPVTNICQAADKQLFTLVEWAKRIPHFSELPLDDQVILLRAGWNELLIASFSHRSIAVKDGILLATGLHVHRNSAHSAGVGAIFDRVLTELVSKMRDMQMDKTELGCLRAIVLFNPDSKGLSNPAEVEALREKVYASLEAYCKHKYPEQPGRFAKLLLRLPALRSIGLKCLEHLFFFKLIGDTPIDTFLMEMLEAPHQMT

[3] = biological target: T3, Peroxisome proliferator-activated receptor gamma (Homo sapiens) (UniProt P37231); test: Agonist activity at Gal4-LBD fused PPARgamma (unknown origin) expressed in HEK293T cells at 10 uM after 14 to 16 hrs by dual-Glo luciferase assay
T3 sequence (whole entry): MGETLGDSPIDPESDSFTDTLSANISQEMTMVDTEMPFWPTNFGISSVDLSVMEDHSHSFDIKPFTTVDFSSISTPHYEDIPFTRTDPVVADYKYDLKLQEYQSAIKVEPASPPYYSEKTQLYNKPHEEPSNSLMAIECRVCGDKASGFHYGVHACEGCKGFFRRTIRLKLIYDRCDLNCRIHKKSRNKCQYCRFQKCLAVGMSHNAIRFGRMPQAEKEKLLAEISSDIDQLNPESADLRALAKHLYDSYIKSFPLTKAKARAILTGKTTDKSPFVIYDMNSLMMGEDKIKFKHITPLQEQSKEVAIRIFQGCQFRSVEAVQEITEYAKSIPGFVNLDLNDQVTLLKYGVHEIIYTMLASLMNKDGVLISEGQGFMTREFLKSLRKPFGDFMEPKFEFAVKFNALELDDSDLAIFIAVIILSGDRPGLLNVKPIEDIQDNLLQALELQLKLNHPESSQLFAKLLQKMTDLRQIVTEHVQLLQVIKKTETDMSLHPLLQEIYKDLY
Procedure, shortened: (§2)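 Gal4-hybrid reporter gene selectivity panel of related nuclear receptors (PPARα/β/γ, RARα/β/γ) in HEK293T cells. Activity is read as mean fold activation versus 0.1% DMSO vehicle, n ≥ 2.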

[4] = biological target: T4, Peroxisome proliferator-activated receptor alpha (Homo sapiens) (UniProt Q07869); test: Agonist activity at Gal4-LBD fused PPARalpha (unknown origin) expressed in HEK293T cells at 10 uM after 14 to 16 hrs by dual-Glo luciferase assay; procedure, shortened: as §2
T4 sequence (whole entry): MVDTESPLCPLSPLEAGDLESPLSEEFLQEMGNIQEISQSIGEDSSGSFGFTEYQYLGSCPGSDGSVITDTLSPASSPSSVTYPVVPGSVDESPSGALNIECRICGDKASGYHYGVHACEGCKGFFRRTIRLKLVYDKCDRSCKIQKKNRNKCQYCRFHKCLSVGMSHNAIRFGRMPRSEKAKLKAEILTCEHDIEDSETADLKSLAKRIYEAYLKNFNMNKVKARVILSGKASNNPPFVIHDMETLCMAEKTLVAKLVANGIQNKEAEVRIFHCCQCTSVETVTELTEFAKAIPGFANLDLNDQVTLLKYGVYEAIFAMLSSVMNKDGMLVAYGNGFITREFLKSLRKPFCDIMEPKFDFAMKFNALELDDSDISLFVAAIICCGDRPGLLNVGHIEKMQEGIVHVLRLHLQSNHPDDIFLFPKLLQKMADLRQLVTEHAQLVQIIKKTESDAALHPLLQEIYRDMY

[5] = biological target: T5, Retinoic acid receptor beta (Homo sapiens) (UniProt P10826); test: Agonist activity at Gal4-LBD fused RARbeta (unknown origin) expressed in HEK293T cells at 10 uM after 14 to 16 hrs by dual-Glo luciferase assay; procedure, shortened: as §2
T5 sequence (whole entry): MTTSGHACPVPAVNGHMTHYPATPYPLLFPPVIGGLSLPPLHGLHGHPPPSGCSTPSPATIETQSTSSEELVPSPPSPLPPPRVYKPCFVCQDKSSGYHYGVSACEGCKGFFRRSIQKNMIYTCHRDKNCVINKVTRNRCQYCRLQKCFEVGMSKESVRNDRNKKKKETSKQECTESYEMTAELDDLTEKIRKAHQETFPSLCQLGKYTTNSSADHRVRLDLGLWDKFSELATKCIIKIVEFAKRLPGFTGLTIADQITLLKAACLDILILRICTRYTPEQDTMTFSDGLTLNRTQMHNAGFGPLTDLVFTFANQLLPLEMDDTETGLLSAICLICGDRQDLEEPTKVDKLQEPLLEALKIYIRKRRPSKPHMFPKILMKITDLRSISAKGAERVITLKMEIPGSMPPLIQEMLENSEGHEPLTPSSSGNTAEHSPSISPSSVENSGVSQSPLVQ

**Q.** Which EC50 [1] does the source give for `Cc1cc(-c2ccc(C(=O)O)cc2)cc(C(C)(C)C)c1` here?
**A.** 12 µM

**Q.** And the EC50 [2]?
**A.** 8 µM

**Q.** What does the source list for `Cc1cc(-c2cc(C(F)(F)F)cc(C(F)(F)F)c2)ccc1CC(=O)O`?
**A.** Activity [3]: Active; Activity [4]: Active; EC50 [1]: 0.29 µM; Activity [5]: Active; EC50 [2]: 0.21 µM

**Q.** For `Cc1cc(-c2cc(C(C)(C)C)cc(C(C)(C)C)c2)ccc1C(=O)O`, which Activity [3] is on record?
**A.** Active

**Q.** What about the Activity [4] of the same compound?
**A.** Active

**Q.** What about the EC50 [1] of the same compound?
**A.** 6.6 µM

**Q.** What about the Activity [5] of the same compound?
**A.** Active
